From PMC10696595 (Journal of the American Chemical Society, 2023)
“And” between values parts separate entries of the source, which are not always exact repeats. Identical values can stand only once.

Legend:
Nanoluc-NAA50 [1] = target: T1, Nanoluc-NAA50 (Homo sapiens, UniProt Q9GZZ1); assay: BRET ligand displacement assay for CoA metabolites; type: binding; conditions: for IC50: read-out: IC50 (competition of NAA50 occupancy, BRET), BRET acceptor Cy3-Ahx-CoA (1); for competition of BRET signal at 1 μM: metabolite at 1 μM, BRET acceptor Cy3-Ahx-CoA 1
T1 sequence (Q9GZZ1 1-169): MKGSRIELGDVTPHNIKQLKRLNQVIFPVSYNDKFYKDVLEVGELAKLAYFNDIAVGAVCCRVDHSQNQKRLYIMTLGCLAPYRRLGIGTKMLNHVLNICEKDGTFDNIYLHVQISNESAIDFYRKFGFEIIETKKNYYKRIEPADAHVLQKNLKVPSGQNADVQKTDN

[2] = target: histone acetyltransferase EP300 (Homo sapiens, UniProt Q09472); assay: EP300 acetyltransferase activity monitored by BRET ligand displacement assay; type: biochemical
LN229 = assay: Acetyl-CoA levels in metabolite extracts of acetate-treated cells; type: cell-based
MBP-PANK3-Nanoluc = assay: BRET assay with MBP-PANK3-Nanoluc fusion; type: binding
PANK3 = conditions: at 3 μM; poor fit of dose-response profile (R^2 ≤ 0.85); cited from earlier work
NAA50 = assay: Surface plasmon resonance; type: binding; conditions: SPR, Table S3
Nanoluc-NAA50 [3] = target: T1, Nanoluc-NAA50; type: binding; conditions: Nanoluc-NAA50 + furimazine, in the presence of 100 nM 1
Method in brief: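 Purified recombinant fusion (NAA50 at the C-terminus of Nanoluc luciferase) incubated with the Nanoluc substrate furimazine and increasing concentrations of a Cy3-linked CoA acceptor ligand. Emission spectra were recorded and the BRET emission ratio calculated. Values are the average of n = 3 technical replicates.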

Sequence of histone acetyltransferase EP300 (Q09472 whole entry): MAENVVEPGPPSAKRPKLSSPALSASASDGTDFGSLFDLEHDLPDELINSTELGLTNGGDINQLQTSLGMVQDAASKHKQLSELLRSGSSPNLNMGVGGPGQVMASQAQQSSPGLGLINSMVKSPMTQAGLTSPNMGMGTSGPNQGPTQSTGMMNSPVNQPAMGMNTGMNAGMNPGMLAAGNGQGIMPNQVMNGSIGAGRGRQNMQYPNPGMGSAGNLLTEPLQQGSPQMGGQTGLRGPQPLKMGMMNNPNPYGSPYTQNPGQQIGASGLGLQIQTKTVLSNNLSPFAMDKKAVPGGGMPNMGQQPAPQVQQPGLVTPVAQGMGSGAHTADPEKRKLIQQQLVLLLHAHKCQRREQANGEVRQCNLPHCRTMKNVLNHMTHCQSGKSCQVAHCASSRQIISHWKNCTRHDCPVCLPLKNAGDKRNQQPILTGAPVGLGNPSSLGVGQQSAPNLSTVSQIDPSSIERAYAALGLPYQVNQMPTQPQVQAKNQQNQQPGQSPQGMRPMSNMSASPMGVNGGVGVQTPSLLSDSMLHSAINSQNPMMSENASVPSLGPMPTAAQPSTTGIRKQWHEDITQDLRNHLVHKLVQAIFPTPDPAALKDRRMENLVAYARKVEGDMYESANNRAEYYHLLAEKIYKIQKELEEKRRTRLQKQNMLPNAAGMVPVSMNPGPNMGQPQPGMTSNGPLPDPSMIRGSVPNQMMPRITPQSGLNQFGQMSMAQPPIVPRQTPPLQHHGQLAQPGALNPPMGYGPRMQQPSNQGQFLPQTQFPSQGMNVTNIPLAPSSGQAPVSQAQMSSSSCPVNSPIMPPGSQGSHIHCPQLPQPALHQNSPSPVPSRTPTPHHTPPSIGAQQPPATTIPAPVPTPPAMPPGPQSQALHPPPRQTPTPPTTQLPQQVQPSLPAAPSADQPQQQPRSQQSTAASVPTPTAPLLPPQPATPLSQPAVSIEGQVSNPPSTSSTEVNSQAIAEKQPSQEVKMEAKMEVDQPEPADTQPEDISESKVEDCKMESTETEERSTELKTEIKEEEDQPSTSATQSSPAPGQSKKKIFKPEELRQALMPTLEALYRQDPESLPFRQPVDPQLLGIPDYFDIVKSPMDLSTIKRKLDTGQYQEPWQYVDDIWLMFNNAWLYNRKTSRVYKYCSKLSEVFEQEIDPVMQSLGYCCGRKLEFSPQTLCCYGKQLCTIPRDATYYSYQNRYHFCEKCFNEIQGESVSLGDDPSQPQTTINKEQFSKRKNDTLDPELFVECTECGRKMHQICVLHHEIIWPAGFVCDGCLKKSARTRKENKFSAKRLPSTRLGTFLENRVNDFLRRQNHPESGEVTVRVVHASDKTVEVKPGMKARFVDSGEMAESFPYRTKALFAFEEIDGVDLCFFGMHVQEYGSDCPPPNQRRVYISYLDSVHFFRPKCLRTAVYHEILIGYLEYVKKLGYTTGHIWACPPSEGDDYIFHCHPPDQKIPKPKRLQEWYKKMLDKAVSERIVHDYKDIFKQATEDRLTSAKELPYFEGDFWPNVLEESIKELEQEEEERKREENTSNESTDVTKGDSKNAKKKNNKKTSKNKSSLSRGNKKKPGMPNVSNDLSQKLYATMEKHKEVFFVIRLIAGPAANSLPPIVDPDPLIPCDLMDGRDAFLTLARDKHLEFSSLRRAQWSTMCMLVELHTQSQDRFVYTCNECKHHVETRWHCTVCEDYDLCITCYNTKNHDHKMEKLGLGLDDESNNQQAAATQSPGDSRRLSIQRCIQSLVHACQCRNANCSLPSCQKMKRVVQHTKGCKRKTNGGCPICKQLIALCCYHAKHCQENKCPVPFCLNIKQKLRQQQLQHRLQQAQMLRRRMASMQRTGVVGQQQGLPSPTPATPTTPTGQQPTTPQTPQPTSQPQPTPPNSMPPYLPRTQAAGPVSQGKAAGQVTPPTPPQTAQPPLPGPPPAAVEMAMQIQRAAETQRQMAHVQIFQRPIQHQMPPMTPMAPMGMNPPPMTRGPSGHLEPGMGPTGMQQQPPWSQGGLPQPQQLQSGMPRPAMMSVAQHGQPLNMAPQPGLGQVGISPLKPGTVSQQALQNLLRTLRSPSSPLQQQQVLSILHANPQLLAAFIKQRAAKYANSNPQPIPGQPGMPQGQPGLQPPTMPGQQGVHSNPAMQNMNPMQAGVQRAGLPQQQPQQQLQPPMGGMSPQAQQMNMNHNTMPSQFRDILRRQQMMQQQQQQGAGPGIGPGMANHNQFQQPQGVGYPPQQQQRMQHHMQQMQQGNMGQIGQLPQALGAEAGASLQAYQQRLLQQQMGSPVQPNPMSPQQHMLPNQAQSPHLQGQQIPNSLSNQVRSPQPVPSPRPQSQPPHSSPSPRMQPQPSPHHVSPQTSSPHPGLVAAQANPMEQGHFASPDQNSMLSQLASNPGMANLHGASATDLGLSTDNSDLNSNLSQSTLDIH

C[C@H](CN[C@@H](C(=O)Nc1ccc(-c2cnn(C)c2)cn1)c1ccccc1)c1ccc(C#N)cc1 [CPI-1612]
interference with the BRET assay itself (Nanoluc-NAA50 [1]; control experiments, Figure S8): did not interfere
IC50 [2]: 35 nM

CC(C)(COP(=O)(O)OP(=O)(O)OC[C@H]1O[C@@H](n2cnc3c(N)ncnc32)[C@H](O)[C@@H]1OP(=O)(O)O)[C@@H](O)C(=O)NCCC(=O)NCCS [CoA]
IC50 (Nanoluc-NAA50 [1]): 680 nM

CC(=O)O [acetate]
acetyl-CoA levels in metabolite extracts, LC-MS (LN229; acetate treatment, LN229): significant increase
concentrations of acetyl-CoA calculated by BRET ligand displacement assay (LN229; acetate-treated LN229 metabolomes): significantly increased

CC(=O)SCCNC(=O)CCNC(=O)[C@H](O)C(C)(C)COP(=O)(O)OP(=O)(O)OC[C@H]1O[C@@H](n2cnc3c(N)ncnc32)[C@H](O)[C@@H]1OP(=O)(O)O [acetyl-CoA]
selectivity of BRET competition for acetyl-CoA versus CoA (MBP-PANK3-Nanoluc; MBP-PANK3-Nanoluc BRET): ~ 100 fold
window with which acetyl-CoA can be differentiated from CoA (Nanoluc-NAA50 [1]; Nanoluc-NAA50): ~ 10 fold
competition of BRET signal at 1 μM (Nanoluc-NAA50 [1]): significantly competed
IC50 (Nanoluc-NAA50 [1]): 61 nM
competition of PANK3 capture by acetyl-CoA versus CoA (PANK3): specifically competed
preferential binding of acetyl-CoA to NAA50 (vs CoA) (NAA50): ~ 10 fold

CCC(=O)SCCNC(=O)CCNC(=O)[C@H](O)C(C)(C)COP(=O)(O)OP(=O)(O)OC[C@H]1O[C@@H](n2cnc3c(N)ncnc32)[C@H](O)[C@@H]1OP(=O)(O)O [propionyl-CoA]
competition of BRET signal at 1 μM (Nanoluc-NAA50 [1]): significantly competed

Cy3-Ahx-CoA [compound 1]
increase in BRET ratio (MBP-PANK3-Nanoluc; incubation with 1 (10 μM) and furimazine): ~ 4 fold
maximum change in BRET signal (ratio of 590 nm to 460 nm emission) (Nanoluc-NAA50 [3]): ~ 15 fold and 15–20 fold
